# Measurements: ChEMBL document CHEMBL4020830, “Design, Synthesis, and Evaluation of a Novel Series of Indole Sulfonamide Peroxisome Proliferator Activated Receptor (PPAR) α/γ/δ Triple Activators: Discovery of Lanifibranor, a New Antifibrotic Clinical Candidate” (J Med Chem, 2018)
# pEC50: −log10 of the molar value.
# Biological target: T1, Peroxisome proliferator-activated receptor alpha (Homo sapiens) (UniProt Q07869)
# T1 sequence (whole entry): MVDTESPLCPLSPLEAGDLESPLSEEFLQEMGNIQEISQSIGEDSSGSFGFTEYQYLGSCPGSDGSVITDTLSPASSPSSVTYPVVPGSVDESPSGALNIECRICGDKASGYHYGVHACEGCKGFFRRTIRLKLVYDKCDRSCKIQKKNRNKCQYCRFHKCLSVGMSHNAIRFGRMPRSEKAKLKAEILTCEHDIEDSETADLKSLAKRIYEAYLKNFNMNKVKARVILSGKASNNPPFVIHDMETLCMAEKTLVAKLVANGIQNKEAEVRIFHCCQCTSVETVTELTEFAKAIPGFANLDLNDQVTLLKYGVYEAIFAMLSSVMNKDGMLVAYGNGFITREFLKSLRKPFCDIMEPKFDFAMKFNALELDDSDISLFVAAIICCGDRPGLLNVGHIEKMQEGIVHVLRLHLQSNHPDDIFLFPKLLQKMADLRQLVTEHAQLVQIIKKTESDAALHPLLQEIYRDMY
# Experiment: Transactivation of human GAL4-fused PPARalpha LBD expressed in African green monkey COS7 cells co-expressing 5Gal4 pGL3 TK Luc after overnight incubation by luciferase reporter gene assay relative to fenofibric acid
# Assay type: cell-based
# Summary of the method: (§1)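 Cell-based Gal-4 transactivation assay in COS-7 cells transfected with PPARα, PPARδ or PPARγ ligand-binding domain. EC50 and Emax were derived, with Emax as maximum activation in percent of control. EC50s are means of at least two independent experiments performed in triplicate.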
row,Structure (SMILES),Emax [%]
1,COc1cccc(S(=O)(=O)n2c(CCCC(=O)O)cc3cc(C(F)(F)F)ccc32)c1,37
2,O=C(O)CCCc1cc2cc(Cl)ccc2n1S(=O)(=O)c1ccc2nsnc2c1,81
3,Cc1nc2ccc(S(=O)(=O)n3c(CCCC(=O)O)cc4cc(Cl)ccc43)cc2s1,< 20
4,O=C(O)CCCCc1cc2cc(Cl)ccc2n1S(=O)(=O)c1ccccc1,< 20
5,O=C(O)CCCc1cc2cc(Cl)ccc2n1S(=O)(=O)c1ccc2ccccc2c1,< 20
6,O=C(O)CCCc1cc2cc(Cl)ccc2n1S(=O)(=O)c1ccc2c(c1)OCO2,77
7,O=C(O)CCCc1cc2cc(C(F)(F)F)ccc2n1S(=O)(=O)c1ccccc1,48
8,O=C(O)CCCc1cc2cc(C(F)(F)F)ccc2n1S(=O)(=O)c1cccc(OC(F)(F)F)c1,50
9,CN1CCOc2ccc(S(=O)(=O)n3c(CCCC(=O)O)cc4cc(Cl)ccc43)cc21,113
10,O=C(O)CCCc1cc2cc(Cl)ccc2n1S(=O)(=O)c1cccc2ccccc12,67
11,O=C(O)COCc1cc2cc(Cl)ccc2n1S(=O)(=O)c1ccccc1,< 20
12,COc1ccc2c(c1)cc(CCCC(=O)O)n2S(=O)(=O)c1ccccc1,< 20
13,O=C(O)CCCc1cc2cc(C(F)(F)F)ccc2n1S(=O)(=O)c1ccc(OC(F)(F)F)cc1,40
14,CC(C)(CCc1cc2cc(Cl)ccc2n1S(=O)(=O)c1ccccc1)C(=O)O,90
15,Nc1nc2ccc(S(=O)(=O)n3c(CCCC(=O)O)cc4cc(Cl)ccc43)cc2s1,57

# Biological target: T2, Peroxisome proliferator-activated receptor delta (Homo sapiens, UniProt Q03181)
# T2 sequence (Q03181 whole entry): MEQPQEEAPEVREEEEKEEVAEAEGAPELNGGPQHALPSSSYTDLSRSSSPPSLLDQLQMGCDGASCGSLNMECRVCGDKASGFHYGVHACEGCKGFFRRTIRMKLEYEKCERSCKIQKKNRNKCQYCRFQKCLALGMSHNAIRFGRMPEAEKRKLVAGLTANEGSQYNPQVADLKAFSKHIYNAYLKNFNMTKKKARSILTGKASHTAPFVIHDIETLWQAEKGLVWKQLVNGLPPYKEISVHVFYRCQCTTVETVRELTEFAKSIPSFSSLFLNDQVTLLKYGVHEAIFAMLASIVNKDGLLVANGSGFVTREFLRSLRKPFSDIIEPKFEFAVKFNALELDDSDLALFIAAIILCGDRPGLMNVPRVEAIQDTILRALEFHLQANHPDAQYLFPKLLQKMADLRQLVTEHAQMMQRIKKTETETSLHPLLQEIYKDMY
# Experiment: Transactivation of human GAL4-fused PPARdelta LBD expressed in African green monkey COS7 cells co-expressing 5Gal4 pGL3 TK Luc after overnight incubation by luciferase reporter gene assay
# Assay type: cell-based
# Summary of the method: as §1
row,Structure (SMILES),pEC50
1,COc1cccc(S(=O)(=O)n2c(CCCC(=O)O)cc3cc(C(F)(F)F)ccc32)c1,5.79
2,O=C(O)CCCc1cc2cc(Cl)ccc2n1S(=O)(=O)c1ccc2nsnc2c1,< 5.30
3,Cc1nc2ccc(S(=O)(=O)n3c(CCCC(=O)O)cc4cc(Cl)ccc43)cc2s1,6.36
4,O=C(O)CCCc1cc2cc(Cl)ccc2n1S(=O)(=O)c1ccc2c(c1)OCO2,6.01
5,O=C(O)CCCc1cc2cc(C(F)(F)F)ccc2n1S(=O)(=O)c1ccccc1,< 5.30
6,O=C(O)CCCc1cc2cc(C(F)(F)F)ccc2n1S(=O)(=O)c1cccc(OC(F)(F)F)c1,5.94
7,CN1CCOc2ccc(S(=O)(=O)n3c(CCCC(=O)O)cc4cc(Cl)ccc43)cc21,6.16
8,O=C(O)CCCc1cc2cc(C(F)(F)F)ccc2n1S(=O)(=O)c1ccc(OC(F)(F)F)cc1,5.68
9,Nc1nc2ccc(S(=O)(=O)n3c(CCCC(=O)O)cc4cc(Cl)ccc43)cc2s1,6.04

# Biological target: T3, Peroxisome proliferator-activated receptor delta (Homo sapiens) (UniProt Q03181)
# T3 sequence (whole entry): T2 sequence (Q03181 whole entry)
# Experiment: Transactivation of human GAL4-fused PPARdelta LBD expressed in African green monkey COS7 cells co-expressing 5Gal4 pGL3 TK Luc after overnight incubation by luciferase reporter gene assay relative to GW501516
# Assay type: cell-based
# Summary of the method: as §1
row,Structure (SMILES),Emax [%]
1,COc1cccc(S(=O)(=O)n2c(CCCC(=O)O)cc3cc(C(F)(F)F)ccc32)c1,28
2,O=C(O)CCCc1cc2cc(Cl)ccc2n1S(=O)(=O)c1ccc2nsnc2c1,35
3,Cc1nc2ccc(S(=O)(=O)n3c(CCCC(=O)O)cc4cc(Cl)ccc43)cc2s1,27
4,O=C(O)CCCCc1cc2cc(Cl)ccc2n1S(=O)(=O)c1ccccc1,< 20
5,O=C(O)CCCc1cc2cc(Cl)ccc2n1S(=O)(=O)c1ccc2ccccc2c1,< 20
6,O=C(O)CCCc1cc2cc(Cl)ccc2n1S(=O)(=O)c1ccc2c(c1)OCO2,43
7,O=C(O)CCCc1cc2cc(C(F)(F)F)ccc2n1S(=O)(=O)c1ccccc1,49
8,O=C(O)CCCc1cc2cc(C(F)(F)F)ccc2n1S(=O)(=O)c1cccc(OC(F)(F)F)c1,23
9,CN1CCOc2ccc(S(=O)(=O)n3c(CCCC(=O)O)cc4cc(Cl)ccc43)cc21,54
10,O=C(O)CCCc1cc2cc(Cl)ccc2n1S(=O)(=O)c1cccc2ccccc12,< 20
11,O=C(O)COCc1cc2cc(Cl)ccc2n1S(=O)(=O)c1ccccc1,< 20
12,COc1ccc2c(c1)cc(CCCC(=O)O)n2S(=O)(=O)c1ccccc1,< 20
13,O=C(O)CCCc1cc2cc(C(F)(F)F)ccc2n1S(=O)(=O)c1ccc(OC(F)(F)F)cc1,28
14,CC(C)(CCc1cc2cc(Cl)ccc2n1S(=O)(=O)c1ccccc1)C(=O)O,< 20
15,Nc1nc2ccc(S(=O)(=O)n3c(CCCC(=O)O)cc4cc(Cl)ccc43)cc2s1,82

# Biological target: T4, Peroxisome proliferator-activated receptor alpha (Homo sapiens, UniProt Q07869)
# T4 sequence (Q07869 whole entry): T1 sequence (whole entry)
# Experiment: Transactivation of human GAL4-fused PPARalpha LBD expressed in African green monkey COS7 cells co-expressing 5Gal4 pGL3 TK Luc after overnight incubation by luciferase reporter gene assay
# Assay type: cell-based
# Summary of the method: as §1
row,Structure (SMILES),pEC50
1,COc1cccc(S(=O)(=O)n2c(CCCC(=O)O)cc3cc(C(F)(F)F)ccc32)c1,5.93
2,O=C(O)CCCc1cc2cc(Cl)ccc2n1S(=O)(=O)c1ccc2nsnc2c1,< 5.30
3,O=C(O)CCCc1cc2cc(Cl)ccc2n1S(=O)(=O)c1ccc2c(c1)OCO2,6.10
4,O=C(O)CCCc1cc2cc(C(F)(F)F)ccc2n1S(=O)(=O)c1ccccc1,5.92
5,O=C(O)CCCc1cc2cc(C(F)(F)F)ccc2n1S(=O)(=O)c1cccc(OC(F)(F)F)c1,5.56
6,CN1CCOc2ccc(S(=O)(=O)n3c(CCCC(=O)O)cc4cc(Cl)ccc43)cc21,6.39
7,O=C(O)CCCc1cc2cc(Cl)ccc2n1S(=O)(=O)c1cccc2ccccc12,6.05
8,O=C(O)CCCc1cc2cc(C(F)(F)F)ccc2n1S(=O)(=O)c1ccc(OC(F)(F)F)cc1,5.71
9,CC(C)(CCc1cc2cc(Cl)ccc2n1S(=O)(=O)c1ccccc1)C(=O)O,6.80
10,Nc1nc2ccc(S(=O)(=O)n3c(CCCC(=O)O)cc4cc(Cl)ccc43)cc2s1,5.90

# Biological target: T5, Peroxisome proliferator-activated receptor gamma (Homo sapiens, UniProt P37231)
# T5 sequence (P37231 whole entry): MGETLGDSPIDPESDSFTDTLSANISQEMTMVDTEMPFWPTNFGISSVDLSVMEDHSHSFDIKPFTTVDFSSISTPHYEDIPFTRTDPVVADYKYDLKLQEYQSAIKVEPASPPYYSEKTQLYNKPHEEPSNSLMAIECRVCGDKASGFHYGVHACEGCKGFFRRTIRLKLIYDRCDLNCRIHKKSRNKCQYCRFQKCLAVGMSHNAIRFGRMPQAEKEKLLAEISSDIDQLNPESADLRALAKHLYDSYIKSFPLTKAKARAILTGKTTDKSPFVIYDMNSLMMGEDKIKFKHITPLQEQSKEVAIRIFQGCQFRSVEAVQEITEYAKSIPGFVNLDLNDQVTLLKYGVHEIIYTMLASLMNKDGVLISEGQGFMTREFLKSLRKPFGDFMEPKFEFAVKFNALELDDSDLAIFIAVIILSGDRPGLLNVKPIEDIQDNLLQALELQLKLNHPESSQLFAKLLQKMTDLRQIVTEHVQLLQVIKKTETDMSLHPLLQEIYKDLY
# Experiment: Transactivation of human GAL4-fused PPARgamma LBD expressed in African green monkey COS7 cells co-expressing 5Gal4 pGL3 TK Luc after overnight incubation by luciferase reporter gene assay
# Assay type: cell-based
# Summary of the method: as §1
row,Structure (SMILES),pEC50
1,COc1cccc(S(=O)(=O)n2c(CCCC(=O)O)cc3cc(C(F)(F)F)ccc32)c1,7.19
2,O=C(O)CCCc1cc2cc(Cl)ccc2n1S(=O)(=O)c1ccc2nsnc2c1,6.82
3,Cc1nc2ccc(S(=O)(=O)n3c(CCCC(=O)O)cc4cc(Cl)ccc43)cc2s1,7.96
4,O=C(O)CCCc1cc2cc(Cl)ccc2n1S(=O)(=O)c1ccc2ccccc2c1,7.46
5,O=C(O)CCCc1cc2cc(Cl)ccc2n1S(=O)(=O)c1ccc2c(c1)OCO2,7.15
6,O=C(O)CCCc1cc2cc(C(F)(F)F)ccc2n1S(=O)(=O)c1ccccc1,6.38
7,O=C(O)CCCc1cc2cc(C(F)(F)F)ccc2n1S(=O)(=O)c1cccc(OC(F)(F)F)c1,6.70
8,CN1CCOc2ccc(S(=O)(=O)n3c(CCCC(=O)O)cc4cc(Cl)ccc43)cc21,7.80
9,O=C(O)CCCc1cc2cc(Cl)ccc2n1S(=O)(=O)c1cccc2ccccc12,6.58
10,O=C(O)CCCc1cc2cc(C(F)(F)F)ccc2n1S(=O)(=O)c1ccc(OC(F)(F)F)cc1,6.24
11,CC(C)(CCc1cc2cc(Cl)ccc2n1S(=O)(=O)c1ccccc1)C(=O)O,6.04
12,Nc1nc2ccc(S(=O)(=O)n3c(CCCC(=O)O)cc4cc(Cl)ccc43)cc2s1,7.39

# Biological target: T6, Peroxisome proliferator-activated receptor gamma (Homo sapiens) (UniProt P37231)
# T6 sequence (whole entry): T5 sequence (P37231 whole entry)
# Experiment: Transactivation of human GAL4-fused PPARgamma LBD expressed in African green monkey COS7 cells co-expressing 5Gal4 pGL3 TK Luc after overnight incubation by luciferase reporter gene assay relative to rosiglitazone
# Assay type: cell-based
# Summary of the method: as §1
row,Structure (SMILES),Emax [%]
1,COc1cccc(S(=O)(=O)n2c(CCCC(=O)O)cc3cc(C(F)(F)F)ccc32)c1,46
2,O=C(O)CCCc1cc2cc(Cl)ccc2n1S(=O)(=O)c1ccc2nsnc2c1,67
3,Cc1nc2ccc(S(=O)(=O)n3c(CCCC(=O)O)cc4cc(Cl)ccc43)cc2s1,36
4,O=C(O)CCCCc1cc2cc(Cl)ccc2n1S(=O)(=O)c1ccccc1,< 20
5,O=C(O)CCCc1cc2cc(Cl)ccc2n1S(=O)(=O)c1ccc2ccccc2c1,34
6,O=C(O)CCCc1cc2cc(Cl)ccc2n1S(=O)(=O)c1ccc2c(c1)OCO2,45
7,O=C(O)CCCc1cc2cc(C(F)(F)F)ccc2n1S(=O)(=O)c1ccccc1,50
8,O=C(O)CCCc1cc2cc(C(F)(F)F)ccc2n1S(=O)(=O)c1cccc(OC(F)(F)F)c1,39
9,CN1CCOc2ccc(S(=O)(=O)n3c(CCCC(=O)O)cc4cc(Cl)ccc43)cc21,48
10,O=C(O)CCCc1cc2cc(Cl)ccc2n1S(=O)(=O)c1cccc2ccccc12,36
11,O=C(O)COCc1cc2cc(Cl)ccc2n1S(=O)(=O)c1ccccc1,< 20
12,COc1ccc2c(c1)cc(CCCC(=O)O)n2S(=O)(=O)c1ccccc1,< 20
13,O=C(O)CCCc1cc2cc(C(F)(F)F)ccc2n1S(=O)(=O)c1ccc(OC(F)(F)F)cc1,32
14,CC(C)(CCc1cc2cc(Cl)ccc2n1S(=O)(=O)c1ccccc1)C(=O)O,32
15,Nc1nc2ccc(S(=O)(=O)n3c(CCCC(=O)O)cc4cc(Cl)ccc43)cc2s1,74
